Published values pooled from the literature.
Compare with care: the assays were run in different laboratories.
Target: Serine/threonine-protein kinase ULK1 (ULK1, Homo sapiens, UniProt O75385)
Residues used in one study (O75385 1-1050): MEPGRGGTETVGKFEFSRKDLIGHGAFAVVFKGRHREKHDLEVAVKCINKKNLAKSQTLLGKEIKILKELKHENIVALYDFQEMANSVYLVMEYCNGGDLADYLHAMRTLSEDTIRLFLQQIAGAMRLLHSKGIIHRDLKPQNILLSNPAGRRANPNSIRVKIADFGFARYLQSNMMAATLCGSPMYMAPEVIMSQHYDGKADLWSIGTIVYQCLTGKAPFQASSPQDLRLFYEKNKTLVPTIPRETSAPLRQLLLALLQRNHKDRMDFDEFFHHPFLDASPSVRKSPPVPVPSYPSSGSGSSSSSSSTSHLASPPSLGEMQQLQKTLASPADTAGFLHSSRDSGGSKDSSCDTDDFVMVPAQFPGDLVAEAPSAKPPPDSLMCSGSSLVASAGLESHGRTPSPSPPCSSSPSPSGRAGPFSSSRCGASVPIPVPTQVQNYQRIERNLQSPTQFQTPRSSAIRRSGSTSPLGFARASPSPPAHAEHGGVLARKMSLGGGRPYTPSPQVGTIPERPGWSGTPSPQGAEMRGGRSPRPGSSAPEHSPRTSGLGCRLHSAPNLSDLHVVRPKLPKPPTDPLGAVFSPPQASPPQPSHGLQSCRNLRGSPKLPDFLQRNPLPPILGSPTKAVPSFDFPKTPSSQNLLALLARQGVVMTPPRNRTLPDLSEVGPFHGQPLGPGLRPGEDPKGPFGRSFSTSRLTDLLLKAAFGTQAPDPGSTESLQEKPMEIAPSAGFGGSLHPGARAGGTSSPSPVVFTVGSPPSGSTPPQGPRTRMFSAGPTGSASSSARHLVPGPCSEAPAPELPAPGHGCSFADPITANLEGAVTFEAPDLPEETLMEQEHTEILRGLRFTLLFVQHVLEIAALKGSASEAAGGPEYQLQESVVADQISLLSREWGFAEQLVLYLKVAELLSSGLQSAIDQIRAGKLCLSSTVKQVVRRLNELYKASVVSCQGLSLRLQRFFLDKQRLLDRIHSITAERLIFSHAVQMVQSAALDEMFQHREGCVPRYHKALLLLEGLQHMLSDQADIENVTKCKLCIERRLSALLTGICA

| SMILES | read-out | method | concentration | remaining binding [%] |
| --- | --- | --- | --- | --- |
| CN(c1nccc(-c2cnn3ncccc23)n1)C1CC1 | binding | – | 1 µM | 85 |
| O=C(c1ccc(Nc2nccc(-c3cc4ccccc4s3)n2)cc1)N1CCC(N2CCCC2)CC1 | binding | competition with immobilised ligand | 1 µM | 50 |
| N[C@@H]1CCN(c2nccc(-c3cnn4ncccc34)n2)C1 | binding | – | 1 µM | 100 |
| C[C@@H]1CN(c2cc(-c3nn(C)c4ccc(OC5(C)CC5)cc34)ncn2)C[C@H](C)O1 | cell-free assay | competition with immobilised ligand | 1 µM | 76 |
| COc1cnc(Nc2cccc(S(N)(=O)=O)c2)nc1N1CCN(c2ccccc2)CC1 | binding | competition with immobilised ligand | 1 µM | 73 |
| COc1ccnn2ncc(-c3ccnc(N(C)C)n3)c12 | binding | – | 1 µM | 100 |
| CNC(=O)c1ccccc1Nc1cc(Nc2ccc(N3CCOCC3)cc2OC)ncc1C(F)(F)F | binding | competition with immobilised ligand | 1 µM | < 10 |
| C[C@H]1CCN(c2nccc(-c3cnn4ncccc34)n2)C1 | binding | – | 1 µM | 85 |
| O=C(c1ccc(Nc2ncc(Cl)c(-c3cc4ccccc4s3)n2)cc1)N1CCC(N2CCCC2)CC1 | binding | competition with immobilised ligand | 1 µM | 1.8 |
| CNC(=O)[C@@H]1CC[C@@H](n2c(-c3ccc4cnccc4c3)nc3ccc(C(=O)NCc4cccc(C(N)=O)c4)cc32)C1 | binding | competition with immobilised ligand | 1 µM | 100 |
| O=C(Nc1c[nH]nc1C(=O)NC1CCNCC1)c1cc(F)cc(F)c1 | binding | competition with immobilised ligand | 1 µM | 100 |
| CN(C)C(=O)Cn1cc(-c2nc([C@@](C)(c3ccc(-c4cnc(N)nc4)cc3)C3CC3)no2)cn1 | cell-free assay | competition with immobilised ligand | 1 µM | 77 |
| Cc1cnc(Nc2ccc(C(=O)N3CCC(N4CCCC4)CC3)cc2)nc1-c1cc2ccccc2s1 | binding | competition with immobilised ligand | 1 µM | 1.2 |
| Cc1noc([C@H]2C[C@@H](c3ccc(C(F)(F)F)cc3)CN(C(=O)N3CCS(=O)(=O)C3)C2)n1 | cell-free assay | competition with immobilised ligand | 1 µM | 85 |
| c1cncc(-c2cccc(Nc3nccc(NC4CCCCC4)n3)c2)c1 | binding | competition with immobilised ligand | 10 µM | 100 |
| CN(C)CC#Cc1ccc(OCCCc2sc(N3CCc4cccc(C(=O)Nc5nc6ccccc6s5)c4C3)nc2C(=O)O)c(F)c1 | cell-free assay | competition with immobilised ligand | 1 µM | 100 |
| FC(F)(F)Oc1cccc(-c2cnc3ccc(-c4ccncc4)nn23)c1 | binding | competition with immobilised ligand | 5 µM | 82 |
| CCS(=O)(=O)c1cc2cc(C[C@](O)(CC(C)(C)c3ccc(F)cc3C(N)=O)C(F)(F)F)[nH]c2cn1 | cell-free assay | competition with immobilised ligand | 1 µM | 100 |
| CN(C)c1nccc(-c2cnn3ncccc23)n1 | binding | – | 1 µM | 96 |
| c1ccc(N2CCN(Cc3nc4ccccc4[nH]3)CC2)nc1 | binding | competition with immobilised ligand | 1 µM | 100 |
| CN(C)c1nccc(-c2cnc3ncccn23)n1 | binding | – | 1 µM | 71 |
